# Measurements published in ChEMBL document CHEMBL1158182, “Antifungal activity of chalcones: a mechanistic study using various yeast strains” (Eur J Med Chem, 2008).
# Active and inactive are the calls of the source. No cut-off for these calls is given here.
# Legend:
# [1] = test system: Ogataea angusta; assay: Antifungal activity against Hansenula polymorpha AS1 with arg1 gsh2delta genotype by agar dilution method; type: functional
# Procedure, shortened: (§1)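 H. polymorpha strains were tested by agar dilution on rich YPD agar at 37 °C. Compound stocks in 96% EtOH were mixed into the medium to give […]. Cells were suspended in water, serially diluted to 10^9, 10^7, 10^5 and 10^3 cells/ml, and applied to the agar with a metal replicator. MIC was read from growth.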
# [2] = test system: Ogataea angusta; assay: Antifungal activity against Hansenula polymorpha AS1 with gsh1 genotype at 20 to 30 uM after 1 day by agar dilution method; type: functional, organism-based
# [3] = test system: Ogataea angusta; assay: Antifungal activity against Hansenula polymorpha AS2 with gsh2 genotype with cellular density of 10^3 cells/ml at >40 uM by agar dilution method; type: functional, organism-based
# [4] = test system: Ogataea angusta; assay: Antifungal activity against Hansenula polymorpha 2a with arg1 leu2 ura3 cys1 genotype by agar dilution method; type: functional; procedure, shortened: as §1
# [5] = test system: Saccharomyces cerevisiae; assay: Antifungal activity against haploid Saccharomyces cerevisiae 1S by agar dilution method; type: functional
# Procedure, shortened: (§2)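 S. cerevisiae and K. lactis strains were tested by agar dilution on rich YPD agar at 30 °C. Compound stocks in 96% EtOH were added to the medium to give […]. Cells were suspended in water, serially diluted to 10^9–10^3 cells/ml, and plated with a metal replicator. MIC was read from growth.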
# [6] = test system: Saccharomyces cerevisiae; assay: Antifungal activity against diploid Saccharomyces cerevisiae 29a by agar dilution method; type: functional; procedure, shortened: as §2
# [7] = test system: Ogataea angusta; assay: Antifungal activity against Hansenula polymorpha CD2 with ade1 leu2 cds2 genotype by agar dilution method; type: functional; procedure, shortened: as §1
# [8] = test system: Ogataea angusta; assay: Antifungal activity against Hansenula polymorpha M4 with met4 genotype by agar dilution method; type: functional; procedure, shortened: as §1
# [9] = test system: Ogataea angusta; assay: Antifungal activity against Hansenula polymorpha 2a with cys1 genotype at 20 to 30 uM after 1 day by agar dilution method; type: functional, organism-based
# [10] = test system: Saccharomyces cerevisiae; assay: Antifungal activity against haploid Saccharomyces cerevisiae FY4 by agar dilution method; type: functional; procedure, shortened: as §2
# [11] = test system: Ogataea angusta; assay: Antifungal activity against Hansenula polymorpha CTA1 with leu2 cat1 genotype by agar dilution method; type: functional
# Procedure, shortened: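 MICs by agar dilution on rich YPD medium. Compounds were added from 96% EtOH stocks to give final agar concentrations of 20 to 50 (units as printed in the source). Cells were suspended in water, serially diluted to 10^9, 10^7, 10^5 and 10^3 cells/ml, and spotted onto agar with a metal replicator. Incubation was at 37 °C for H. polymorpha and 30 °C for S. cerevisiae.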
# [12] = test system: Saccharomyces cerevisiae; assay: Antifungal activity against haploid Saccharomyces cerevisiae YSH1170 by agar dilution method; type: functional; procedure, shortened: as §2
# [13] = test system: Ogataea angusta; assay: Antifungal activity against Hansenula polymorpha CD3 with ade1 leu2 cds3 genotype by agar dilution method; type: functional; procedure, shortened: as §1
# [14] = test system: Ogataea angusta; assay: Antifungal activity against Hansenula polymorpha 2b with arg1 ade1 leu2 genotype by agar dilution method; type: functional; procedure, shortened: as §1
# [15] = test system: Ogataea angusta; assay: Antifungal activity against Hansenula polymorpha WT1 with ade1 ura3 genotype by agar dilution method; type: functional; procedure, shortened: as §1
# [16] = test system: Ogataea angusta; assay: Antifungal activity against Hansenula polymorpha WT1 at 20 to 30 uM after 1 day by agar dilution method; type: functional, organism-based
# [17] = test system: Ogataea angusta; assay: Antifungal activity against Hansenula polymorpha AS2 with gsh2 genotype with cellular density of 10^9 cells/ml at 40 uM by agar dilution method; type: functional, organism-based
# [18] = test system: Ogataea angusta; assay: Antifungal activity against Hansenula polymorpha AS1 with gsh1 genotype with cellular density of 10^3 cells/ml at >40 uM by agar dilution method; type: functional, organism-based
# [19] = test system: Ogataea angusta; assay: Antifungal activity against Hansenula polymorpha M2 with met2 genotype by agar dilution method; type: functional; procedure, shortened: as §1
# [20] = test system: Ogataea angusta; assay: Antifungal activity against Hansenula polymorpha CRD2 with leu2 CDR2 genotype by agar dilution method; type: functional; procedure, shortened: as §1
# [21] = test system: Ogataea angusta; assay: Antifungal activity against Hansenula polymorpha R3 with rgh3 genotype by agar dilution method; type: functional; procedure, shortened: as §1
# [22] = test system: Ogataea angusta; assay: Antifungal activity against Hansenula polymorpha 2a with cys1 genotype with cellular density of 10^9 cells/ml at 40 uM by agar dilution method; type: functional, organism-based
# [23] = test system: Ogataea angusta; assay: Antifungal activity against Hansenula polymorpha AS2 with gsh2 genotype at 20 to 30 uM after 1 day by agar dilution method; type: functional, organism-based
# [24] = test system: Ogataea angusta; assay: Antifungal activity against Hansenula polymorpha WT1 with cellular density of 10^9 cells/ml at 40 uM by agar dilution method; type: functional, organism-based
# [25] = test system: Ogataea angusta; assay: Antifungal activity against Hansenula polymorpha CD1 with ade1 leu2 cds1 genotype by agar dilution method; type: functional; procedure, shortened: as §1
# [26] = test system: Ogataea angusta; assay: Antifungal activity against Hansenula polymorpha WT2 with ade1 met6 genotype by agar dilution method; type: functional; procedure, shortened: as §1
# [27] = test system: Saccharomyces cerevisiae; assay: Antifungal activity against haploid Saccharomyces cerevisiae YSH1171 by agar dilution method; type: functional; procedure, shortened: as §2
# [28] = test system: Ogataea angusta; assay: Antifungal activity against Hansenula polymorpha WT1 with cellular density of 10^3 cells/ml at >40 uM by agar dilution method; type: functional, organism-based
# [29] = test system: Ogataea angusta; assay: Antifungal activity against Hansenula polymorpha 2a with cys1 genotype with cellular density of 10^3 cells/ml at >40 uM by agar dilution method; type: functional, organism-based
# [30] = test system: Saccharomyces cerevisiae; assay: Antifungal activity against haploid Saccharomyces cerevisiae 2180 by agar dilution method; type: functional; procedure, shortened: as §2
# [31] = test system: Kluyveromyces lactis; assay: Antifungal activity against Kluyveromyces lactis 2-19B with MATalpha ura lys arg genotype by agar dilution method; type: functional; procedure, shortened: as §2
# [32] = test system: Ogataea angusta; assay: Antifungal activity against Hansenula polymorpha AS1 with gsh1 genotype with cellular density of 10^9 cells/ml at 40 uM by agar dilution method; type: functional, organism-based
# [33] = test system: Saccharomyces cerevisiae; assay: Antifungal activity against diploid Saccharomyces cerevisiae 1a by agar dilution method; type: functional; procedure, shortened: as §2
# [34] = test system: Kluyveromyces lactis; assay: Antifungal activity against Kluyveromyces lactis 1-6A with MATalpha uraA lys arg genotype by agar dilution method; type: functional; procedure, shortened: as §2
# [35] = test system: Saccharomyces cerevisiae; assay: Antifungal activity against haploid Saccharomyces cerevisiae Sigma 1278b by agar dilution method; type: functional; procedure, shortened: as §2
# [36] = test system: Kluyveromyces lactis; assay: Antifungal activity against Kluyveromyces lactis 2-18B with MATalpha metA1 ura3 leu2 genotype by agar dilution method; type: functional; procedure, shortened: as §2
# [37] = test system: Ogataea angusta; assay: Antifungal activity against Hansenula polymorpha MC1 with met2 cys1 genotype by agar dilution method; type: functional; procedure, shortened: as §1
# [38] = test system: Ogataea angusta; assay: Antifungal activity against Hansenula polymorpha D22 with arg1/arg1 ade1/ADE1 leu2/leu2 URA3/ura3 CYS1/cys1 genotype by agar dilution method; type: functional; procedure, shortened: as §1
# [39] = test system: Ogataea angusta; assay: Antifungal activity against Hansenula polymorpha AU05 with ade3 ura3 genotype by agar dilution method; type: functional; procedure, shortened: as §1
# [40] = test system: Saccharomyces cerevisiae; assay: Antifungal activity against haploid Saccharomyces cerevisiae 10560-6B by agar dilution method; type: functional; procedure, shortened: as §2
# [41] = Stability of compound in liquid YPD media after 48 hrs by UV spectrophotometry; type: physicochemical
# Procedure, shortened: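 Compound from a 96% EtOH stock was added to liquid YPD to […]. The medium was inoculated with 10^5 cells/ml of H. polymorpha WT1 and incubated at 37 °C. Samples were taken at 24 and 48 h and centrifuged, and compound in the supernatant was measured by absorbance at 308 nm. Controls had no cells. Assays were run in triplicate.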
# [42] = test system: Saccharomyces cerevisiae; assay: Antifungal activity against haploid Saccharomyces cerevisiae 1169 by agar dilution method; type: functional; procedure, shortened: as §2
structure (smiles),measurement,setting,value
O=C(/C=C/c1ccccc1)c1ccccc1 [CHALCONE],MIC,[1],20 µg/mL
same,Activity,[2],Active
same,Activity,[3],Active
same,MIC,[4],25 µg/mL
same,MIC,[5],> 40 µg/mL
same,MIC,[6],> 40 µg/mL
same,MIC,[7],30 µg/mL
same,MIC,[8],< 20 µg/mL
same,Activity,[9],Active
same,MIC,[10],> 40 µg/mL
same,MIC,[11],30 µg/mL
same,MIC,[12],> 40 µg/mL
same,MIC,[13],30 µg/mL
same,MIC,[14],30 µg/mL
same,MIC,[15],30 µg/mL
same,Activity,[16],Active
same,Activity,[17],inactive
same,Activity,[18],Active
same,MIC,[19],30 µg/mL
same,MIC,[20],> 40 µg/mL
same,MIC,[21],> 40 µg/mL
same,Activity,[22],inactive
same,Activity,[23],Active
same,Activity,[24],inactive
same,MIC,[25],30 µg/mL
same,MIC,[26],30 µg/mL
same,MIC,[27],> 40 µg/mL
same,Activity,[28],Active
same,Activity,[29],Active
same,MIC,[30],> 40 µg/mL
same,MIC,[31],25 µg/mL
same,Activity,[32],inactive
same,MIC,[33],> 40 µg/mL
same,MIC,[34],< 20 µg/mL
same,MIC,[35],> 40 µg/mL
same,MIC,[36],< 20 µg/mL
same,MIC,[37],20 µg/mL
same,MIC,[38],30 µg/mL
same,MIC,[39],< 20 µg/mL
same,MIC,[40],> 40 µg/mL
same,Activity,[41],7.1 µg/mL
same,MIC,[42],> 40 µg/mL
